Measured values as given in ChEMBL document CHEMBL4138279, “Probing the Antiallergic and Anti-inflammatory Activity of Biflavonoids and Dihydroflavonols from Dietes bicolor” (J Nat Prod, 2018).
pIC50: −log10 of the molar value.

Assays:
Neutrophil [1] = assay: (§1) Anti-inflammatory activity in human neutrophils assessed as inhibition of fMLP/CB-induced superoxide anion generation at 10 uM pretreated for 5 mins followed by cytochalasin B addition for 3 mins and subsequent fMLP stimulation for 10 mins by superoxide dismutase inhibitable reduction of ferricytochrome c based spectrophotometric assay relative to control; type: functional
Outline: (§2)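 Human neutrophils isolated from venous blood of healthy adult volunteers (20−30 years), stimulated with fMLF/cytochalasin B. Superoxide anion was measured as ferricytochrome c reduction. Pure compounds were tested at 0.3 to 10 μM. IC50 was taken as the concentration giving 50% inhibition, and single-point values as % inhibition at 10 μM versus fMLF/CB control. Mean ± SEM, n = 3−4.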

Neutrophil [2] = assay: as §1, with “generation” for “generation at 10 uM”, “assay” for “assay relative to control”; type: functional, cell-based; outline: as §2
Neutrophil [3] = assay: Antiinflammatory activity in human neutrophils assessed as inhibition of fMLP/CB-induced elastase release at 10 uM pretreated for 5 mins followed by fMLP/CB stimulation using MeO-Suc-Ala-Ala-Pro-Val-p-nitroanilide as substrate relative to control; type: functional
Outline: (§3)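 Elastase release from fMLF/cytochalasin B-activated human neutrophils, isolated from venous blood of healthy volunteers aged 20−30, measured with N-methoxysuccinyl-Ala-Ala-Pro-Val-p-nitroanilide as substrate. Pure compounds were tested at 0.3 to 10 μM. Results are IC50 or % inhibition at 10 μM relative to fMLF/CB control, mean ± SEM (n = 3−4).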

Neutrophil [4] = assay: Antiinflammatory activity in human neutrophils assessed as inhibition of fMLP/CB-induced elastase release pretreated for 5 mins followed by fMLP/CB stimulation using MeO-Suc-Ala-Ala-Pro-Val-p-nitroanilide as substrate; type: functional, cell-based; outline: as §3
RBL-2H3 [5] = assay: Antiallergic activity in rat RBL2H3 cells assessed as inhibition of A23187-induced beta hexosaminidase release at 200 uM pretreated for 20 hrs followed by A23187 addition measured after 1 hr by p-NAG substrate based assay relative to control; type: functional
Outline: (§4)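 Degranulation assay: RBL-2H3 cells were seeded at 2 × 10^4 cells/well overnight and exposed to compounds (1 to 400 μM) for 20 h. They were then activated with calcium ionophore A23187 (1 μM). Released β-hexosaminidase was quantified using p-NAG substrate and expressed as % inhibition relative to A23187 control, mean ± SD (n = 3).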

RBL-2H3 [6] = assay: Antiallergic activity in rat RBL2H3 cells assessed as inhibition of A23187-induced beta hexosaminidase release at 400 uM pretreated for 20 hrs followed by A23187 addition measured after 1 hr by p-NAG substrate based assay relative to control; type: functional; outline: as §4
RBL-2H3 [7] = assay: (§5) Antiallergic activity in anti-DNP IgE-sensitized rat RBL2H3 cells assessed as inhibition of DNP-BSA-induced beta hexosaminidase release at 100 uM pretreated for 20 hrs followed by anti-DNP IgE-sensitization for 2 hrs and subsequent DNP-BSA addition measured after 1 hr by p-NAG substrate based assay relative to control; type: functional
Outline: (§6)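 RBL-2H3 cells in DMEM with 10% FBS at 37 °C and 5% CO2 were seeded at 3 × 10^4 cells/well overnight, then treated 20 h with compounds (1 to 400 μM). Cells were sensitized with anti-DNP IgE (1 μg/mL, at least 2 h) and challenged with DNP-BSA (100 ng/mL) for 1 h. β-Hexosaminidase was read with p-NAG substrate as % inhibition versus antigen control. Mean ± SD, n = 3.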

RBL-2H3 [8] = assay: Antiallergic activity in rat RBL2H3 cells assessed as inhibition of A23187-induced beta hexosaminidase release at 100 uM pretreated for 20 hrs followed by A23187 addition measured after 1 hr by p-NAG substrate based assay relative to control; type: functional; outline: as §4
RBL-2H3 [9] = assay: Antiallergic activity in rat RBL2H3 cells assessed as inhibition of A23187-induced beta hexosaminidase release at 10 uM pretreated for 20 hrs followed by A23187 addition measured after 1 hr by p-NAG substrate based assay relative to control; type: functional; outline: as §4
RBL-2H3 [10] = assay: as §5, with “1” for “100”; type: functional; outline: as §6
RBL-2H3 [11] = assay: Antiallergic activity in rat RBL2H3 cells assessed as inhibition of A23187-induced beta hexosaminidase release at 1 uM pretreated for 20 hrs followed by A23187 addition measured after 1 hr by p-NAG substrate based assay relative to control; type: functional; outline: as §4
RBL-2H3 [12] = assay: as §5, with “200” for “100”; type: functional; outline: as §6
RBL-2H3 [13] = assay: as §5, with “10” for “100”; type: functional; outline: as §6
Neutrophil elastase = target: T1, Neutrophil elastase (Homo sapiens, UniProt P08246); assay: Inhibition of human neutrophil elastase using N-Methoxysuccinyl-Ala-Ala-Pro-Val-p-nitroanilid as substrate measured after 1 hr
T1 sequence (P08246 whole entry): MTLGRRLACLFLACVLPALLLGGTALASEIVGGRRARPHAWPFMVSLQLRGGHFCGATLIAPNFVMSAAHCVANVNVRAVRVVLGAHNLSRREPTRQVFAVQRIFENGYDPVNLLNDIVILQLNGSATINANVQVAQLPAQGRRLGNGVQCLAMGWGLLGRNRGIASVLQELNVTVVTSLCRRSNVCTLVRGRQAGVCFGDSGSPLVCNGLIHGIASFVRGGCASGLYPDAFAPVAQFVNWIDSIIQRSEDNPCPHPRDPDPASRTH

RBL-2H3 [14] = assay: as §5, with “400” for “100”; type: functional; outline: as §6
[15] = Cytotoxicity against rat RBL2H3 cells assessed as cell viability at 400 uM after 24 hrs by MTT assay relative to control; type: cell-based; conditions: RBL-2H3 cells, read-out: Activity
Outline: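 Viability of RBL-2H3 cells, cultured in DMEM with 10% FBS at 37 °C and 5% CO2, was determined by MTT after exposure to pure compounds at 400 μM. It is expressed as % of untreated control, mean ± SD (n = 3). Viability below 80% was classed as cytotoxic.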

RBL-2H3 [16] = assay: Antiallergic activity in anti-DNP IgE-sensitized rat RBL2H3 cells assessed as inhibition of DNP-BSA-induced beta hexosaminidase release pretreated for 10 mins followed by DNP-BSA addition measured after 10 mins by p-NAG substrate based assay; type: functional, cell-based
RBL-2H3 [17] = assay: Antiallergic activity in rat RBL2H3 cells assessed as inhibition of A23187-induced beta hexosaminidase release at 10 nM pretreated for 20 hrs followed by A23187 addition measured after 1 hr by p-NAG substrate based assay relative to control; type: functional
RBL-2H3 [18] = assay: as §5, with “10 nM” for “100 uM”; type: functional

Row | Structure (SMILES) | inhibition at 10 µM (Neutrophil [1]) [%] | pIC50 (Neutrophil [2]) | inhibition at 10 µM (Neutrophil [3]) [%] | pIC50 (Neutrophil [4]) | inhibition at 200 µM (RBL-2H3 [5]) [%] | inhibition at 400 µM (RBL-2H3 [6]) [%] | inhibition at 100 µM (RBL-2H3 [7]) [%] | inhibition at 100 µM (RBL-2H3 [8]) [%] | inhibition at 10 µM (RBL-2H3 [9]) [%] | inhibition at 1 µM (RBL-2H3 [10]) [%] | inhibition at 1 µM (RBL-2H3 [11]) [%] | inhibition at 200 µM (RBL-2H3 [12]) [%] | inhibition at 10 µM (RBL-2H3 [13]) [%] | pIC50 (Neutrophil elastase) | inhibition at 400 µM (RBL-2H3 [14]) [%] | viability at 24 h, 400 µM [15] [%] | pIC50 (RBL-2H3 [16]) | inhibition at 0.01 µM (RBL-2H3 [17]) [%] | inhibition at 0.01 µM (RBL-2H3 [18]) [%]
1 | O=c1cc(N2CCOCC2)oc2c(-c3ccccc3)cccc12 [LY-294002] | 96.5 | 5.90 | 71.5 | 5.46 | – | – | – | – | – | – | – | – | – | – | – | – | – | – | –
2 | O=c1cc(-c2ccc(O)c(-c3c(O)cc4oc(-c5ccc(O)cc5)cc(=O)c4c3O)c2)oc2cc(O)cc(O)c12 [ROBUSTAFLAVONE] | 105 | 6.00 | 103 | 6.35 | 2.7 | 45.3 | 2.7 | 6 | 5.3 | 4 | 2.3 | 3 | 3 | 5.88 | 49 | 92.3 | – | – | –
3 | COc1c2c(cc3c1C(=O)[C@H](O)[C@@H](c1ccccc1)O3)OCO2 (relative stereo) | – | – | – | – | – | – | – | – | – | – | – | – | – | – | – | – | < 4.00 | – | –
4 | C[C@@H]1C[C@H]2[C@@H]3CCC4=CC(=O)C=C[C@]4(C)[C@@]3(F)[C@@H](O)C[C@]2(C)[C@@]1(O)C(=O)CO [DEXAMETHASONE] | – | – | – | – | – | – | – | – | – | – | – | – | – | – | – | – | – | 80.7 | 79.7
5 | COc1cc(O)c2c(=O)c(-c3ccc(O)c(OC)c3)coc2c1 | 48.9 | < 5.00 | 27.1 | < 5.00 | 22.7 | – | 9 | 23.7 | 1.7 | 2.3 | 0.3 | 18 | 1.3 | – | – | 69 | < 4.00 | – | –
6 | COc1c(O)cc(O)c2c1O[C@H](c1ccccc1)[C@@H](O)C2=O | – | – | – | – | – | – | – | – | – | – | – | – | – | – | – | – | < 4.00 | – | –
7 | O=c1cc(-c2ccc(O)c(-c3c(O)cc(O)c4c(=O)cc(-c5ccc(O)cc5)oc34)c2)oc2cc(O)cc(O)c12 [AMENTOFLAVONE] | 104 | 6.00 | 108 | 6.12 | 3.3 | 42.3 | 2.7 | 0 | 6.7 | 4.7 | 2 | 7.7 | 1.3 | 5.90 | 50 | 97.7 | – | – | –
8 | COc1cc(OC)c2c(c1)O[C@H](c1ccccc1)[C@@H](O)C2=O (relative stereo) | – | – | – | – | – | – | – | – | – | – | – | – | – | – | – | – | < 4.00 | – | –
